Measured values from different studies.
Protocols differ between the studies behind these lines.
Target: Histamine H1 receptor (HRH1, Homo sapiens, UniProt P35367)
Technique: radioligand

Compound | test | setting | Ki
CCCCN1CCC(COC(=O)c2ccc(N)c(OCF)c2)CC1 | cell-free assay | – | > 10000 nM
CCCCCCCNCCCc1ccc([N+](=O)[O-])cc1 | ligand displacement | – | 9200 nM
CN(C)c1ccc(/C=C2\CCc3ccc(OCCCN4CCCCC4)cc3C2=O)cc1 | ligand displacement | cell membranes | 2140 nM
CNc1nc2cc(OCCCCN3CCC(c4cccc(Cl)c4Cl)CC3)ccc2s1 | ligand displacement | – | 28 nM
CN1CCC(C2c3ccccc3CCc3ccccc32)CC1 | cell-free assay | – | 0.631 nM
O=C1NC(c2ccccc2)(c2ccccc2)C(=O)N1CCCN1CCCCC1 | ligand displacement | cell membranes | 6310 nM
CN(C)c1ccc(/C=C/C=C2\CCc3cc(OCc4ccc(OCCCN5CCCCC5)cc4)ccc3C2=O)cc1 | ligand displacement | cell membranes | 1370 nM
CN1CCN(C2c3ccccc3CCc3ccccc32)CC1 | cell-free assay | – | 2 nM
Cc1nc2cc(OCCCCN3CCN(c4cccc(Cl)c4Cl)CC3)ccc2s1 | ligand displacement | – | 57 nM
CN1CCC(=C(c2ccccc2)c2ccccc2)CC1 | cell-free assay | – | 3.16 nM
O=C1CCCc2cc(OCCCN3CCCCC3)ccc21 | ligand displacement | cell membranes | 3470 nM
CN1CCN(C2c3ccccc3C=Cc3ccccc32)CC1 | cell-free assay | – | 2 nM
CCCNc1nc2ccccc2n1Cc1ccc(Cl)cc1 | cell-free assay | – | 6.2 nM
CN(C)c1ccc(/C=C2\CCc3ccc(OCc4ccc(OCCCN5CCCCC5)cc4)cc3C2=O)cc1 | ligand displacement | cell membranes | 4230 nM
